Shown are actives, neighbours in structure and some others; about 1.4% of the full set was active somewhere.
HCV NS3 hel inh: blocks Hepatitis C virus NS3 helicase unwinding | NS3 helicase DNA unwinding, Cy5 molecular beacon fluorescence | inhibition, % at 10.9 µM | 290,000 tested, 0.56% active;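 active = inhibition above the mean of all tested compounds plus 3 SD, set per campaign, cut at about 35% in these data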
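assay system = NS3 helicase fragment of HCV | buffer or medium = MOPS pH 6.5, MgCl2, DTT, Tween20, BSA | timing = 60 min unwinding reaction at 25 °C after ATP addition | signal = Cy5 beacon fluorescence read at start and 1 h | read-out basis = % inhibition of unwinding | control set = low DMSO, high thioflavine S at 110 µM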
ZTA counter: blocks Epstein-Barr virus ZTA, an EBNA-1 counter-screen | ZTA-DNA binding, fluorescence polarization | inhibition, % at 11 µM | AID 2234 | 320,000 tested, 0.15% active; in the data active = inhibition above about 33%
Target sequence (P03206 whole entry, looked up): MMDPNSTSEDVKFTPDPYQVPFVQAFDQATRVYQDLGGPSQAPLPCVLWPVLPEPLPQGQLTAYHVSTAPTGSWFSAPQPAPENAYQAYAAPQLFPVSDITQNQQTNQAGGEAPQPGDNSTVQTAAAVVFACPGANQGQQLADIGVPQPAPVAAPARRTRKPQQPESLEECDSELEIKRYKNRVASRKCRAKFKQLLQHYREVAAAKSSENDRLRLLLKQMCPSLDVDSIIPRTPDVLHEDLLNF
EBNA-1 inhibitor: blocks EBNA-1 binding to DNA | EBNA-1 DNA binding, fluorescence polarization | inhibition, % at 14.8 µM | 300,000 tested, 0.34% active | AID 1950; in the data active = inhibition above about 28%
Fh CTSL1 inh: blocks F. hepatica cathepsin L1 in PFM18AAP counter-screen; recombinant F. hepatica cathepsin L1, Z-Leu-Arg-MCA fluorescence; inhibition, % at 5.96 µM; 300,000 tested, 0.49% active; AID 1906;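 active = inhibition above the mean of all tested compounds plus 3 SD, set per screening campaign, cut at about 17% in these data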
NS3 hel confirm: HCV NS3 helicase inhibition, confirmation assay; NS3 helicase DNA unwinding, Cy5 molecular beacon fluorescence; 1,600 tested, 31% active; shares compounds with HCV NS3 hel inh; inhibition, % at 10.9 µM;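 active = inhibition above the mean of all tested compounds plus 3 SD, cutoff set per campaign, cut at about 36% in these data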
DNA FID counter: intercalator displacement, NS3 helicase counter-screen | shares compounds with HCV NS3 hel inh | DNA fluorescent intercalator displacement, fluorescence | inhibition, % at 7.9 µM | 1,600 tested, 4% active | AID 1945; in the data active = inhibition above about 37%;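 note: higher means more displacement of ethidium bromide from the DNA hairpin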
Hits are given with their value.

`COc1cc(C(=O)N/N=C2\CCS(=O)(=O)c3ccc(F)cc32)cc(OC)c1OC` gave HCV NS3 hel inh inactive, ZTA counter inactive, EBNA-1 inhibitor inactive and Fh CTSL1 inh inactive.
`CC(=O)c1ccc(NC(=O)COC(=O)c2c3c(nc4ccccc24)/C(=C\c2cccs2)CCC3)cc1` gave HCV NS3 hel inh inactive, ZTA counter inactive, EBNA-1 inhibitor 43.5 and Fh CTSL1 inh inactive.
For COc1ccc(C(=O)CSc2nnc(CNC(=O)c3ccc(S(=O)(=O)N(C)C)cc3)o2)cc1 the results were HCV NS3 hel inh inactive, ZTA counter inactive, EBNA-1 inhibitor inactive and Fh CTSL1 inh inactive.
Screening CCC(C)[C@H](NC(=O)[C@@H]1CSC2c3ccccc3C(=O)N21)C(=O)NCc1ccco1 (some centres undefined) returned HCV NS3 hel inh inactive, ZTA counter inactive, EBNA-1 inhibitor inactive and Fh CTSL1 inh 80.6.
`Cc1cc(NS(=O)(=O)c2ccc(NC(=O)CCc3ccccc3)cc2)no1` gave HCV NS3 hel inh 41.2, ZTA counter inactive, EBNA-1 inhibitor inactive, Fh CTSL1 inh inactive, NS3 hel confirm inactive and DNA FID counter inactive.
Screening O=C(NNC(=O)c1csc(-c2cnccc2C(F)(F)F)n1)c1ccc(C(F)(F)F)cc1 returned HCV NS3 hel inh inactive, ZTA counter inactive, EBNA-1 inhibitor inactive and Fh CTSL1 inh 23.
Screening COc1ccc(CSc2nnc(C)n2N)cc1Br returned HCV NS3 hel inh inactive, ZTA counter inactive, EBNA-1 inhibitor inactive and Fh CTSL1 inh inactive.
For O=C(NCC1CCCO1)c1cc(S(=O)(=O)N2CCCC2)c(Cl)cc1Cl (centres undefined) the results were HCV NS3 hel inh 83.0, ZTA counter inactive, EBNA-1 inhibitor inactive, Fh CTSL1 inh inactive, NS3 hel confirm inactive and DNA FID counter inactive.
`O=C(CCC(=O)NCc1ccccc1)NCc1ccccc1` gave HCV NS3 hel inh 48.4, ZTA counter inactive, EBNA-1 inhibitor inactive, Fh CTSL1 inh inactive, NS3 hel confirm inactive and DNA FID counter inactive.
Screening COc1ccc(C(=O)N[C@H](C(=O)NCc2ccco2)C(C)C)cc1 returned HCV NS3 hel inh inactive, ZTA counter inactive, EBNA-1 inhibitor inactive and Fh CTSL1 inh 18.5.
`COc1ccc(CSc2nncn2N)cc1Br` gave HCV NS3 hel inh inactive, ZTA counter inactive, EBNA-1 inhibitor inactive and Fh CTSL1 inh 18.7.
CCN(/N=C/C=C/c1ccccc1)c1cc(=O)n(C)c(=O)[nH]1 was read as HCV NS3 hel inh inactive, ZTA counter inactive, EBNA-1 inhibitor inactive and Fh CTSL1 inh inactive.
For CCN1CCc2c(C#N)c(N3CCCCC3)nc(N3CCOCC3)c2C1 the results were HCV NS3 hel inh inactive, ZTA counter inactive, EBNA-1 inhibitor inactive and Fh CTSL1 inh 17.6.
O=C(O)c1ccccc1C(=O)Nc1n[nH]c(=S)s1 was read as HCV NS3 hel inh inactive, ZTA counter inactive, EBNA-1 inhibitor inactive and Fh CTSL1 inh inactive.
`O=C(Nn1cnnc1)c1ccccc1F` gave HCV NS3 hel inh inactive, ZTA counter inactive, EBNA-1 inhibitor inactive and Fh CTSL1 inh inactive.
`CCCCCc1nnc(NC(=O)CS(=O)(=O)Cc2ccccc2)s1` gave HCV NS3 hel inh inactive, ZTA counter inactive, EBNA-1 inhibitor inactive and Fh CTSL1 inh inactive.
Screening O=C(NC1CCCCC1)c1cc(Cl)ccc1[N+](=O)[O-] returned HCV NS3 hel inh inactive, ZTA counter inactive, EBNA-1 inhibitor inactive and Fh CTSL1 inh inactive.
For CC1=CC2=NC(=O)/C(=C/c3coc4ccc(Cl)cc4c3=O)C(=N)N2O1 the results were HCV NS3 hel inh 41.9, ZTA counter inactive, EBNA-1 inhibitor inactive, Fh CTSL1 inh inactive, NS3 hel confirm inactive and DNA FID counter inactive.
Screening COc1ccc2cc(/C=N/NC(=O)c3c(Cl)cnn3C)c(Cl)nc2c1 returned HCV NS3 hel inh inactive, ZTA counter inactive, EBNA-1 inhibitor inactive and Fh CTSL1 inh inactive.
`O=C(NC(c1ccc(Cl)cc1)c1cc(Cl)c2cccnc2c1O)c1cccnc1` (centres undefined) gave HCV NS3 hel inh inactive, ZTA counter inactive, EBNA-1 inhibitor inactive and Fh CTSL1 inh inactive.
`COc1cccc(-c2nc(CS(=O)(=O)CC(=O)NCCCN3CC(C)CC(C)C3)c(C)o2)c1` (centres undefined) gave HCV NS3 hel inh inactive, ZTA counter inactive, EBNA-1 inhibitor inactive and Fh CTSL1 inh 19.4.
`CCC(C)C(NC(=O)C1CCC(C)CC1)C(=O)NCc1ccco1` (centres undefined) gave HCV NS3 hel inh inactive, ZTA counter inactive, EBNA-1 inhibitor inactive and Fh CTSL1 inh inactive.
For O=C1CC(c2ccc(O)cc2)Oc2cc(O)cc(O)c21 (centres undefined) the results were HCV NS3 hel inh inactive, ZTA counter inactive, EBNA-1 inhibitor inactive and Fh CTSL1 inh inactive.
`Cc1ccc(C23CC4CC(CC(NC(=O)NC(C)(C)CO)(C4)C2)C3)cc1` gave HCV NS3 hel inh inactive, ZTA counter inactive, EBNA-1 inhibitor inactive and Fh CTSL1 inh inactive.
`COCCCn1c(=O)/c(=C\c2ccccc2OC(C)C)s/c1=C(/C#N)C(=O)Nc1ccc(C(=O)O)cc1` gave HCV NS3 hel inh 50.4, ZTA counter inactive, EBNA-1 inhibitor inactive, Fh CTSL1 inh inactive, NS3 hel confirm 58.4 and DNA FID counter inactive.
COc1ccc(C(=O)CC(=O)C(=O)Nc2ccc(C)cc2Cl)cc1 was read as HCV NS3 hel inh 38.5, ZTA counter inactive, EBNA-1 inhibitor inactive, Fh CTSL1 inh inactive, NS3 hel confirm inactive and DNA FID counter inactive.
Screening CC(C)(C)c1cc(NC(=O)CCl)n(-c2ccccc2)n1 returned HCV NS3 hel inh inactive, ZTA counter inactive, EBNA-1 inhibitor inactive and Fh CTSL1 inh 56.6.
`CCC(C)NC(=O)c1cc2cc3ccc(OC)cc3nc2o1` (centres undefined) gave HCV NS3 hel inh 38.1, ZTA counter inactive, EBNA-1 inhibitor inactive, Fh CTSL1 inh inactive, NS3 hel confirm inactive and DNA FID counter inactive.
For C/C(=N\NC(=O)c1cc2ccccc2cc1O)c1ccc(C)o1 the results were HCV NS3 hel inh 47, ZTA counter inactive, EBNA-1 inhibitor inactive, Fh CTSL1 inh inactive, NS3 hel confirm inactive and DNA FID counter inactive.
Screening COc1ccc(NC(=O)c2cccnc2Nc2ccccc2)cc1 returned HCV NS3 hel inh inactive, ZTA counter inactive, EBNA-1 inhibitor inactive and Fh CTSL1 inh inactive.
O=C(NCCCN1CCN(c2ccccc2)CC1)C1CCCN(c2ncnc3c2nc2n3CCCCC2)C1 (centres undefined) was read as HCV NS3 hel inh inactive, ZTA counter inactive, EBNA-1 inhibitor inactive and Fh CTSL1 inh inactive.
`CCCCCC(=O)Nc1nc(C)c(-c2csc(Nc3cc(OC)ccc3OC)n2)s1` gave HCV NS3 hel inh 39.4, ZTA counter inactive, EBNA-1 inhibitor inactive, Fh CTSL1 inh inactive, NS3 hel confirm inactive and DNA FID counter inactive.
